Experimental data: ChEMBL document CHEMBL3044632, “Synthesis, crystal structure, and biological activity of 4-methyl-1,2,3-thiadiazole-containing 1,2,4-triazolo[3,4-b][1,3,4]thiadiazoles” (J Agric Food Chem, 2010)

How the values were obtained:
[1] = tested on: Tobacco mosaic virus; experiment: Antiviral activity against Tobacco mosaic virus (TMV) infected leaves assessed as viral inhibition at 50 ug/mL at 25 degC for 72 hr; type: functional
Summary of the method: (§1)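 Systemic acquired resistance induction was assayed in a tobacco–TMV system. The antivirus inhibition ratio was calculated from the average number of viral lesions on inoculated leaves, relative to the corresponding control.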

[2] = tested on: Cercospora beticola; experiment: Fungicide activity against Cercospora beticola assessed as growth inhibition at 50 ug/mL at 24 to 26 degC measured after 2 days; type: functional; conditions: 48 h, read-out: GI
[3] = tested on: Colletotrichum lagenaria; experiment: Fungicide activity against Colletotrichum lagenaria assessed as growth inhibition at 50 ug/mL at 24 to 26 degC measured after 2 days; type: functional; conditions: 48 h, read-out: GI
[4] = tested on: Alternaria solani; experiment: Fungicide activity against Alternaria solani assessed as growth inhibition at 50 ug/mL at 24 to 26 degC measured after 2 days; type: functional; conditions: 48 h, read-out: GI
[5] = tested on: Mycosphaerella arachidis; experiment: Fungicide activity against Mycosphaerella arachidis assessed as growth inhibition at 50 ug/mL at 24 to 26 degC measured after 2 days; type: functional; conditions: 48 h, read-out: GI
[6] = tested on: Nicotiana tabacum; experiment: Phytotoxicity against Nicotiana tabacum (tobacco) plant at 50 to 500 ug/mL; type: organism-based; conditions: in vivo
[7] = tested on: Phytophthora infestans; experiment: Fungicide activity against Phytophthora infestans assessed as growth inhibition at 50 ug/mL at 24 to 26 degC measured after 2 days; type: functional; conditions: 48 h, read-out: GI
[8] = tested on: Thanatephorus cucumeris; experiment: Fungicide activity against Thanatephorus cucumeris assessed as growth inhibition at 50 ug/mL at 24 to 26 degC measured after 2 days; type: functional; conditions: 48 h, read-out: GI
[9] = tested on: Botryosphaeria berengeriana; experiment: Fungicide activity against Botryosphaeria berengeriana assessed as growth inhibition at 50 ug/mL at 24 to 26 degC measured after 2 days; type: functional; conditions: 48 h, read-out: GI
[10] = tested on: Fusarium oxysporum; experiment: Fungicide activity against Fusarium oxysporum assessed as growth inhibition at 50 ug/mL at 24 to 26 degC measured after 2 days; type: functional; conditions: 48 h, read-out: GI
[11] = tested on: Fusarium graminearum; experiment: Fungicide activity against Fusarium graminearum assessed as growth inhibition at 50 ug/mL at 24 to 26 degC measured after 2 days; type: functional; conditions: 48 h, read-out: GI
[12] = tested on: Botrytis cinerea; experiment: Fungicide activity against Botryotinia fuckeliana assessed as growth inhibition at 50 ug/mL at 24 to 26 degC measured after 2 days; type: functional; conditions: 48 h, read-out: GI
[13] = tested on: Puccinia triticina; experiment: Fungicide activity against Puccinia triticina assessed as growth inhibition at 50 ug/mL at 24 to 26 degC measured after 2 days; type: functional; conditions: 48 h, read-out: GI
[14] = tested on: Tobacco mosaic virus; experiment: Antiviral activity against Tobacco mosaic virus (TMV) infected leaves assessed as viral inhibition at 500 ug/mL at 25 degC for 72 hr; type: functional; summary of the method: as §1
[15] = tested on: Tobacco mosaic virus; experiment: Antiviral activity against Tobacco mosaic virus (TMV) infected leaves assessed as viral inhibition at 100 ug/mL at 25 degC for 72 hr; type: functional; summary of the method: as §1

| SMILES | inhibition at 50 µg/mL [1] [%] | inhibition of growth at 50 µg/mL [2] [%] | inhibition of growth at 50 µg/mL [3] [%] | inhibition of growth at 50 µg/mL [4] [%] | inhibition of growth at 50 µg/mL [5] [%] | Activity [6] | inhibition of growth at 50 µg/mL [7] [%] | inhibition of growth at 50 µg/mL [8] [%] | inhibition of growth at 50 µg/mL [9] [%] | inhibition of growth at 50 µg/mL [10] [%] | inhibition of growth at 50 µg/mL [11] [%] | inhibition of growth at 50 µg/mL [12] [%] | inhibition of growth at 50 µg/mL [13] [%] | inhibition at 500 µg/mL [14] [%] | inhibition at 100 µg/mL [15] [%] |
| --- | --- | --- | --- | --- | --- | --- | --- | --- | --- | --- | --- | --- | --- | --- | --- |
| Cc1nnsc1C1=NNC2SC(COc3ccc(Cl)cc3Cl)=NN12 (stereo unspecified) | 0 | 20 | 19.2 | 31.3 | 31 | Toxic | 12.1 | 33.3 | 23.8 | 3 | 12.5 | – | – | – | – |
| Cc1nnsc1C1=NNC2SC(c3ccc(F)cc3)=NN12 (stereo unspecified) | 0 | 7.1 | 10.3 | 26.3 | 33.1 | Toxic | 15.6 | 11.3 | 18.6 | 9.3 | 14.3 | 53.3 | – | – | – |
| Cc1nnsc1C1=NNC2SC(C(C)(C)C)=NN12 (stereo unspecified) | 7.89 | 23.8 | 5.88 | 16.7 | 36.4 | Toxic | 14.7 | 56.7 | 17.7 | 13.9 | – | – | 26.3 | – | – |
| Cc1nnsc1C1=NNC2SC(c3c(-c4ccccc4)noc3C)=NN12 (stereo unspecified) | 14.6 | 10 | 13.6 | 33.3 | 30 | Toxic | 7.4 | 25.4 | 8.9 | 13.8 | 27.3 | 46.2 | – | – | – |
| COc1cccc(C2=NN3C(c4snnc4C)=NNC3S2)c1 (stereo unspecified) | 0 | 14.3 | 0 | 23.3 | 18.2 | Toxic | 17.3 | 60.8 | 45.2 | 19.4 | – | – | 31.6 | – | – |
| COc1ccccc1C1=NN2C(c3snnc3C)=NNC2S1 (stereo unspecified) | 40 | 30 | 27.3 | 30 | 25 | Toxic | 11.1 | 32.8 | 24.4 | 17.2 | 18.2 | 50 | – | – | – |
| Cc1nnsc1C1=NNC2SC(CCl)=NN12 (stereo unspecified) | 29.2 | 21.4 | 4.3 | 23.8 | 34.8 | Toxic | 11.4 | 38.4 | 33.3 | 25 | 33.3 | 65.2 | – | – | – |
| Cc1nnsc1C1=NNC2SC(c3cccc(F)c3)=NN12 (stereo unspecified) | – | 27.3 | 0 | 37.1 | 23.5 | Toxic | 0 | 32.8 | 54.1 | 10 | 40.5 | 75 | – | 30.7 | 24.2 |
| Cc1nnsc1C1=NNC2SC(/C=C/c3ccccc3)=NN12 (stereo unspecified) | – | 13.3 | 26.9 | 31.3 | 27.6 | Toxic | 18.2 | 33.3 | 40.5 | 9.1 | 17.5 | 81.8 | – | 27.8 | 16.7 |
| Cc1nnsc1C1=NNC2SC(c3c(Cl)cccc3Cl)=NN12 (stereo unspecified) | 12.5 | 28.6 | 20.7 | 23.7 | 23.1 | Toxic | 20 | 42.3 | 37.2 | 13.9 | 14.3 | 64.4 | – | – | – |
| Cc1nnsc1C1=NNC2SC(c3ccccc3F)=NN12 (stereo unspecified) | – | 23.8 | 11.8 | 40 | 18.2 | Toxic | 20 | 58.8 | 24.2 | 19.4 | – | – | 21.1 | 53.6 | 9.5 |
| Cc1nnsc1C1=NNC2SC(c3ccco3)=NN12 (stereo unspecified) | – | 42.9 | 0 | 43.3 | 36.4 | Toxic | 14.7 | 45.1 | 29 | 22.2 | – | – | 21 | 23.5 | 20 |
| CCCC1=NN2C(c3snnc3C)=NNC2S1 (stereo unspecified) | 0 | 33.3 | 50 | 34.4 | 62.1 | Toxic | 75.8 | 77.8 | 40.5 | 93 | 75 | 84.9 | – | – | – |
| Cc1nnsc1C1=NNC2SC(c3ccc([N+](=O)[O-])cc3)=NN12 (stereo unspecified) | – | 14.3 | 13.8 | 26.7 | 30.8 | Toxic | 22.2 | 32.4 | 34.9 | 20.9 | 11.9 | 60 | – | 52.9 | 16.7 |
| Cc1nnsc1C1=NNC2SC(c3cccc(OC(F)(F)F)c3)=NN12 (stereo unspecified) | – | 35.7 | 13.8 | 23.7 | 23.1 | Toxic | 17.8 | 35.2 | 25.6 | 18.6 | 4.8 | 68.9 | – | 37.5 | 30 |
